Measurements from publication PMC6175042 (Journal of nuclear medicine : official publication, Society …, 2018).

What was measured:
[1] = tested on: αvβ3 integrin-negative FaDu xenograft tumours (αvβ3 integrin expressed solely on neovasculature); assay: Ex vivo biodistribution in mice with FaDu xenografts; details: i.v. 0.5 nmol/mouse, 1 h post injection, n=5; for Tumour uptake, FaDu: mean ± SD; for Tumour-to-blood ratio, FaDu / Tumour-to-duodenum ratio / Tumour-to-heart ratio / Tumour-to-kidneys ratio / Tumour-to-liver ratio / Tumour-to-lung ratio / Tumour-to-muscle ratio / Tumour-to-pancreas ratio / Tumour-to-spleen ratio / Tumour-to-stomach ratio: FaDu
[2] = as above; details: female, BALB/c nude (BALB/c nu/nu/Foxn1nu), mouse, salivary glands, iv, 0.5 nmol/mouse
[3] = tested on: αvβ3 integrin-positive SK-RC-52 xenograft tumours; assay: Ex vivo biodistribution in mice with SK-RC-52 xenografts; details: i.v. 0.5 nmol/mouse, 1 h post injection, n=5; for Tumour uptake, SK-RC-52: mean ± SD; for Tumour-to-blood ratio, SK-RC-52 / Tumour-to-duodenum ratio / Tumour-to-heart ratio / Tumour-to-kidneys ratio / Tumour-to-liver ratio / Tumour-to-lung ratio / Tumour-to-muscle ratio / Tumour-to-pancreas ratio / Tumour-to-spleen ratio / Tumour-to-stomach ratio: SK-RC-52
In short: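 Female athymic BALB/c nu/nu mice (6–8 weeks) received 2x10^6 SK-RC-52 cells s.c. in the left flank. Cells were grown in RPMI 1640 with 10% FCS and 1% glutamine. The 68Ga-labelled test compound (15 MBq in 0.3 ml PBS with 0.5% BSA, pH 7.4) was injected via the tail vein into awake, heat-lamp-warmed mice. After CO2/O2 euthanasia, tissues were dissected, weighed and gamma-counted against 1% standards, giving %ID/g.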

αvβ3 integrin = details: cited from earlier work

| SMILES | Tumour uptake, FaDu [1] [%ID/g] | Tumour-to-blood ratio, FaDu [1] | Tumour-to-duodenum ratio [1] | Tumour-to-heart ratio [1] | Tumour-to-kidneys ratio [1] | Tumour-to-liver ratio [1] | Tumour-to-lung ratio [1] | Tumour-to-muscle ratio [1] | Tumour-to-pancreas ratio [1] | Tumour-to-spleen ratio [1] | Tumour-to-stomach ratio [1] | tissue uptake at 1 h [2] [%ID/g] | Tumour uptake, SK-RC-52 [3] [%ID/g] | Tumour-to-blood ratio, SK-RC-52 [3] | Tumour-to-duodenum ratio [3] | Tumour-to-heart ratio [3] | Tumour-to-kidneys ratio [3] | Tumour-to-liver ratio [3] | Tumour-to-lung ratio [3] | Tumour-to-muscle ratio [3] | other results |
| --- | --- | --- | --- | --- | --- | --- | --- | --- | --- | --- | --- | --- | --- | --- | --- | --- | --- | --- | --- | --- | --- |
| N=C(N)NCCC[C@@H]1NC(=O)[C@H](CCCCNC(=O)CCOCCOCCOCCOCCNC(=O)CCP(=O)(O)CN2CCN(CP(=O)(O)CCC(=O)NCCOCCOCCOCCOCCC(=O)NCCCC[C@@H]3NC(=O)[C@@H](Cc4ccccc4)NC(=O)[C@H](CC(=O)O)NC(=O)CNC(=O)[C@H](CCCNC(=N)N)NC3=O)CCN(CP(=O)(O)CCC(=O)NCCOCCOCCOCCOCCC(=O)NCCCC[C@@H]3NC(=O)[C@@H](Cc4ccccc4)NC(=O)[C@H](CC(=O)O)NC(=O)CNC(=O)[C@H](CCCNC(=N)N)NC3=O)CC2)NC(=O)[C@@H](Cc2ccccc2)NC(=O)[C@H](CC(=O)O)NC(=O)CNC1=O (single isomer, unassigned) [^68Ga-TRAP-(RGD)3, metal not drawn] | 1.0±0.2 | 5.8±0.9 | 0.3±0.07 | 4.4±1.4 | 0.5±0.1 | 0.8±0.2 | 1.5±0.4 | 4.8±1.2 | 4.6±1.0 | 0.9±0.2 | 0.8±0.2 | 0.7 ± 0.1 | 4.4±0.8 | 38.5±3.8 | 1.4±0.4 | 15.3±2.3 | 1.1±0.1 | 3.0±0.5 | 4.8±0.9 | 20.9±3.6 | Tumour-to-pancreas ratio [3]: 17.3±3.7; Tumour-to-spleen ratio [3]: 3.0±0.5; Tumour-to-stomach ratio [3]: 3.0±0.7; Tumour targeting compared to monomeric RGD peptides (αvβ3 integrin): improved tumour targeting |
| C/C1=C/C(=O)N(O)CCC[C@H](NC(=O)CCC(=O)NCCCC[C@@H]2NC(=O)[C@@H](Cc3ccccc3)NC(=O)[C@H](CC(=O)O)NC(=O)CNC(=O)[C@H](CCCNC(=N)N)NC2=O)C(=O)OCC/C(C)=C\C(=O)N(O)CCC[C@H](NC(=O)CCC(=O)NCCCC[C@@H]2NC(=O)[C@@H](Cc3ccccc3)NC(=O)[C@H](CC(=O)O)NC(=O)CNC(=O)[C@H](CCCNC(=N)N)NC2=O)C(=O)OCC/C(C)=C\C(=O)N(O)CCC[C@H](NC(=O)CCC(=O)NCCCC[C@@H]2NC(=O)[C@@H](Cc3ccccc3)NC(=O)[C@H](CC(=O)O)NC(=O)CNC(=O)[C@H](CCCNC(=N)N)NC2=O)C(=O)OCC1 [^68Ga-FSC-(RGD)3, metal not drawn] | 1.9±0.3 | 3.5±0.6 | 0.4±0.08 | 2.4±0.4 | 0.4±0.05 | 0.8±0.1 | 0.9±0.1 | 3.6±0.6 | 3.0±0.4 | 0.6±0.06 | 0.6±0.1 | 2.2 ± 0.3 | 12.5±2.5 | 30.7±8.1 | 1.5±0.4 | 12.4±3.2 | 1.9±0.3 | 2.5±0.2 | 4.8±0.9 | 17.2±3.2 | Tumour-to-pancreas ratio [3]: 17.9±3.5; Tumour-to-spleen ratio [3]: 2.6±0.5; Tumour-to-stomach ratio [3]: 2.6±0.3; Tumour targeting compared to monomeric RGD peptides (αvβ3 integrin): improved tumour targeting |
